Structures can show the parent of a compound that is named as a salt.
Tested on: Canis familiaris
Experiment: Sympathomimetic action was evaluated from the increase of the femoral arterial blood pressure and of the cardiac uM/kg changes were <10%
Type: functional, Canis lupus familiaris
Settings: not given
How it was run: (§1)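 Mongrel dogs of both sexes were given compound intravenously in 0.5% carboxymethylcellulose. Hypertension and tachycardia were recorded. Values are doses in μmol/kg.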

SMILES	Activity
O=C([O-])CCN1CCN(CCOC(c2ccccc2)c2ccccc2)CC1.[Na+]	0

Tested on: Canis familiaris
Experiment: Sympathomimetic action was evaluated from the increase of the femoral arterial blood pressure and of the cardiac uM/kg changes were < 10%
Type: functional, Canis lupus familiaris
Settings: not given
How it was run: as §1

SMILES	Activity
CCOC(=O)CCN1CCN(CCOC(c2ccc(F)cc2)c2ccc(F)cc2)CC1.Cl	0
O=C(O)/C=C\C(=O)O.O=C(O)/C=C\C(=O)O.O=C(O)CCN1CCN(CCOC(c2ccccc2)c2ccc(F)cc2)CC1 (configuration not stated)	0

Tested on: Canis familiaris
Experiment: Sympathomimetic action was evaluated from the increase of the cardiac rhythm after intravenous injection in dog
Type: functional, Canis lupus familiaris
Settings: not given
How it was run: as §1

SMILES	Increase [%]
CC(N)Cc1ccccc1.O=S(=O)(O)O (racemic) [AMPHETAMINE SULFATE]	30

Tested on: Canis familiaris
Experiment: Sympathomimetic action was evaluated from the increase of the femoral arterial blood pressure after intravenous injection in dog
Type: functional, Canis lupus familiaris
Settings: not given
How it was run: as §1

SMILES	Increase [%]
CC(N)Cc1ccccc1.O=S(=O)(O)O (racemic) [AMPHETAMINE SULFATE]	50

Species: Cavia porcellus
Experiment: In vitro anticholinergic activity was determined by acetylcholine induced contraction of guinea pig ileum
Type: functional
Settings: read-out: pA2 (converted)
How it was run: (§2)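 Terminal ileum strips from guinea pigs (250-300 g) killed by a blow to the neck were hung in Tyrode solution at 32 °C, gassed with 95% O2/5% CO2.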

SMILES	Kb [µM]
COc1ccc(CN(CCN(C)C)c2ccccn2)cc1 [PYRILAMINE MALEATE]	3.98
CCOC(=O)CCN1CCN(CCOC(c2ccc(F)cc2)c2ccc(F)cc2)CC1.Cl	0.309
CCCC(OCCN1CCN(CCC(=O)O)CC1)c1ccccc1.O=C(O)/C=C\C(=O)O.O=C(O)/C=C\C(=O)O (configuration not stated)	1.95
O=C([O-])CCN1CCN(CCOC(c2ccccc2)c2ccccc2)CC1.[Na+]	115
CC(N)Cc1ccccc1.O=S(=O)(O)O (racemic) [AMPHETAMINE SULFATE]	> 1000
O=C(O)/C=C\C(=O)O.O=C(O)/C=C\C(=O)O.O=C(O)CCN1CCN(CCOC(c2ccccc2)c2ccc(F)cc2)CC1 (configuration not stated)	7.24

Species: Cavia porcellus
Experiment: In vitro antihistaminic activity was determined by histamine induced contraction of guinea pig ileum
Type: functional
Settings: not given
How it was run: as §2

SMILES	pA2
CCOC(=O)CCN1CCN(CCOC(c2ccccc2)c2ccccc2Cl)CC1.Cl (configuration not stated)	7.25

Same assay, conditions: Cavia porcellus, Ileum; read-out: pA2 (converted)

SMILES	Kb [µM]
COc1ccc(CN(CCN(C)C)c2ccccn2)cc1 [PYRILAMINE MALEATE]	0.000417
CCOC(=O)CCN1CCN(CCOC(c2ccc(F)cc2)c2ccc(F)cc2)CC1.Cl	0.00724
CCCC(OCCN1CCN(CCC(=O)O)CC1)c1ccccc1.O=C(O)/C=C\C(=O)O.O=C(O)/C=C\C(=O)O (configuration not stated)	3.55
O=C([O-])CCN1CCN(CCOC(c2ccccc2)c2ccccc2)CC1.[Na+]	0.759
CC(N)Cc1ccccc1.O=S(=O)(O)O (racemic) [AMPHETAMINE SULFATE]	13.5
O=C(O)/C=C\C(=O)O.O=C(O)/C=C\C(=O)O.O=C(O)CCN1CCN(CCOC(c2ccccc2)c2ccc(F)cc2)CC1 (configuration not stated)	0.224

Tested on: not listed separately
Experiment: Group toxicity is the ratio of the LD50 values of isolated mice to that of grouped mice
Type: organism-based
Settings: mouse, in vivo; read-out: Group toxicity
How it was run: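 Male Swiss mice (18-20 g) were dosed orally in 0.5% carboxymethylcellulose. Groups of 10 were then either crowded in small boxes (8.5 × 18 × 8.5 cm, four air holes) or kept isolated under usual housing, and mortality was read at 6 h. Ratio = LD50 isolated / LD50 grouped, from six doses spaced by ratio 2, computed by Kärber's method.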

SMILES	selectivity ratio
CCOC(=O)CCN1CCN(CCOC(c2ccc(F)cc2)c2ccc(F)cc2)CC1.Cl	0.4
O=C([O-])CCN1CCN(CCOC(c2ccccc2)c2ccccc2)CC1.[Na+]	0.6
CC(N)Cc1ccccc1.O=S(=O)(O)O (racemic) [AMPHETAMINE SULFATE]	5.3
O=C(O)/C=C\C(=O)O.O=C(O)/C=C\C(=O)O.O=C(O)CCN1CCN(CCOC(c2ccccc2)c2ccc(F)cc2)CC1 (configuration not stated)	1.7

Tested on: Mus musculus
Experiment: Increase of exploratory behavior of mice by administering compound perorally
Type: functional
Settings: not given
How it was run: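 Male Swiss mice (18-20 g) were dosed orally in 0.5% carboxymethylcellulose and placed singly in photobeam boxes with two crossed beams. Beam breaks were counted over the first 5 min. ED50 is the dose raising counts by 50% over vehicle controls, fitted by least squares from four groups of 10 mice on doses spaced by ratio 2.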

SMILES	ED50 [mmol/kg]
CCOC(=O)CCN1CCN(CCOC(c2ccccc2)c2ccccc2Cl)CC1.Cl (configuration not stated)	0.5
O=C(O)/C=C\C(=O)O.O=C(O)/C=C\C(=O)O.O=C(O)CCN1CCN(CCOC(c2ccc(F)cc2)c2ccc(F)cc2)CC1	0.05
CCOC(=O)CCN1CCN(CCOC(c2ccc(F)cc2)c2ccc(F)cc2)CC1.Cl	0.06
COc1cc(C(OCCN2CCN(CCC(=O)O)CC2)c2ccccc2)cc(OC)c1OC.O=C(O)/C=C\C(=O)O.O=C(O)/C=C\C(=O)O (configuration not stated)	0.5
O=C(O)/C=C\C(=O)O.O=C(O)/C=C\C(=O)O.O=C(O)CCCN1CCN(CCOC(c2ccccc2)c2ccc(F)cc2)CC1 (configuration not stated)	0.06
CCOC(=O)CCN1CCN(CCOC(c2ccccc2)c2ccc([N+](=O)[O-])cc2)CC1.Cl (configuration not stated)	0.5
O=C(CN1CCN(CCOC(c2ccccc2)c2ccccc2)CC1)N1CCOCC1.O=C(O)/C=C\C(=O)O.O=C(O)/C=C\C(=O)O.O=C(O)/C=C\C(=O)O	0.15
CCCC(OCCN1CCN(CCC(=O)O)CC1)c1ccccc1.O=C(O)/C=C\C(=O)O.O=C(O)/C=C\C(=O)O (configuration not stated)	0.1
O=C(O)CCN1CCN(CCOCc2ccccc2)CC1	0.5
O=C([O-])CCN1CCN(CCOC(c2ccccc2)c2ccccc2)CC1.[Na+]	0.21
O=C(O)/C=C\C(=O)O.O=C(O)/C=C\C(=O)O.O=C(O)CCN1CCN(CCOC(c2ccccc2)c2ccc(F)cc2)CC1 (configuration not stated)	0.04

Tested on: Mus musculus
Experiment: Toxicity administered perorally was measured in mice
Type: organism-based
Settings: in vivo, po
How it was run: (§3)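 Male Swiss mice (18-20 g) were given compound orally in 0.5% carboxymethylcellulose, in groups of four at 200, 400, 800 and 1600 mg/kg. LD50 was taken from mortality; vehicle controls were included.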

SMILES	LD50 [mmol/kg]
CCOC(=O)CCN1CCN(CCOC(c2ccccc2)c2ccccc2Cl)CC1.Cl (configuration not stated)	3.2
O=C(O)/C=C\C(=O)O.O=C(O)/C=C\C(=O)O.O=C(O)CCN1CCN(CCOC(c2ccc(F)cc2)c2ccc(F)cc2)CC1	1.1
CCOC(=O)CCN1CCN(CCOC(c2ccc(F)cc2)c2ccc(F)cc2)CC1.Cl	1.2
COc1cc(C(OCCN2CCN(CCC(=O)O)CC2)c2ccccc2)cc(OC)c1OC.O=C(O)/C=C\C(=O)O.O=C(O)/C=C\C(=O)O (configuration not stated)	2.3
O=C(O)/C=C\C(=O)O.O=C(O)/C=C\C(=O)O.O=C(O)CCCN1CCN(CCOC(c2ccccc2)c2ccc(F)cc2)CC1 (configuration not stated)	1.9
O=C(CN1CCN(CCOC(c2ccccc2)c2ccccc2)CC1)N1CCOCC1.O=C(O)/C=C\C(=O)O.O=C(O)/C=C\C(=O)O.O=C(O)/C=C\C(=O)O	1.2
CCCC(OCCN1CCN(CCC(=O)O)CC1)c1ccccc1.O=C(O)/C=C\C(=O)O.O=C(O)/C=C\C(=O)O (configuration not stated)	> 2.8
O=C(O)CCN1CCN(CCOCc2ccccc2)CC1	> 5.5
O=C([O-])CCN1CCN(CCOC(c2ccccc2)c2ccccc2)CC1.[Na+]	3.6
O=C(O)/C=C\C(=O)O.O=C(O)/C=C\C(=O)O.O=C(O)CCN1CCN(CCOC(c2ccccc2)c2ccc(F)cc2)CC1 (configuration not stated)	1.3

Tested on: Mus musculus
Experiment: Toxicity was measured as Lethal Dose 50 by administering to mice perorally
Type: organism-based
Settings: in vivo, po
How it was run: as §3

SMILES	LD50 [M/kg]
CCOC(=O)CCN1CCN(CCOC(c2ccccc2)c2ccc([N+](=O)[O-])cc2)CC1.Cl (configuration not stated)	3

Species: Rattus norvegicus
Experiment: Anorexic activity was measured as the dose required to lower by 50% the consumption of control group in rat
Type: functional
Settings: not given
How it was run: (§4)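 Male Wistar rats (100-120 g) given chocolate milk to drink for 6 h once a week over 6 weeks. In the last 4 weeks, compounds in 0.5% aqueous carboxymethylcellulose were given orally before each session in a Latin square design. ED50 is the dose cutting consumption by 50% vs vehicle controls, fitted by least squares from three groups (24 rats) on doses spaced by ratio 2.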

SMILES	ED50 [µmol/kg]
CC(N)Cc1ccccc1.O=S(=O)(O)O (racemic) [AMPHETAMINE SULFATE]	13

Species: Rattus norvegicus
Experiment: Anorexic activity was measured as the dose required to lower by 50% the consumption of control group in rat; No activity at this dose
Type: functional
Settings: not given
How it was run: as §4

SMILES	ED50 [µmol/kg]
O=C(O)/C=C\C(=O)O.O=C(O)/C=C\C(=O)O.O=C(O)CCN1CCN(CCOC(c2ccccc2)c2ccc(F)cc2)CC1 (configuration not stated)	> 60

Tested on: not listed separately
Experiment: Ratio of LD50/ED50
Type: ADME
Settings: not given

SMILES	selectivity ratio
O=C(O)/C=C\C(=O)O.O=C(O)/C=C\C(=O)O.O=C(O)CCN1CCN(CCOC(c2ccc(F)cc2)c2ccc(F)cc2)CC1	23
CCOC(=O)CCN1CCN(CCOC(c2ccc(F)cc2)c2ccc(F)cc2)CC1.Cl	20
O=C(O)/C=C\C(=O)O.O=C(O)/C=C\C(=O)O.O=C(O)CCCN1CCN(CCOC(c2ccccc2)c2ccc(F)cc2)CC1 (configuration not stated)	34
O=C(CN1CCN(CCOC(c2ccccc2)c2ccccc2)CC1)N1CCOCC1.O=C(O)/C=C\C(=O)O.O=C(O)/C=C\C(=O)O.O=C(O)/C=C\C(=O)O	8
CCCC(OCCN1CCN(CCC(=O)O)CC1)c1ccccc1.O=C(O)/C=C\C(=O)O.O=C(O)/C=C\C(=O)O (configuration not stated)	> 28
O=C([O-])CCN1CCN(CCOC(c2ccccc2)c2ccccc2)CC1.[Na+]	17
O=C(O)/C=C\C(=O)O.O=C(O)/C=C\C(=O)O.O=C(O)CCN1CCN(CCOC(c2ccccc2)c2ccc(F)cc2)CC1 (configuration not stated)	37

Tested on: Mus musculus
Experiment: Narcosis antagonism was measured as the dose required to lower by 50% the duration of narcosis in mice after peroral administration
Type: functional
Settings: po

SMILES	ED50 [µmol/kg]
CCOC(=O)CCN1CCN(CCOC(c2ccc(F)cc2)c2ccc(F)cc2)CC1.Cl	~200
O=C([O-])CCN1CCN(CCOC(c2ccccc2)c2ccccc2)CC1.[Na+]	> 500
CC(N)Cc1ccccc1.O=S(=O)(O)O (racemic) [AMPHETAMINE SULFATE]	20
O=C(O)/C=C\C(=O)O.O=C(O)/C=C\C(=O)O.O=C(O)CCN1CCN(CCOC(c2ccccc2)c2ccc(F)cc2)CC1 (configuration not stated)	> 650
